# Compound activity from PubChem BioAssay.
# Rows were chosen to be rich in hits. Some 2.9% of all compounds tested hit in one or more screens of this group.
# CDK5 p35 inh = inhibitors of human CDK5/p35 kinase | 330,000 compounds, 0.01% hits | Recombinant CDK5/p35, ADP-Glo luminescence, 60 min | Q00535+Q15078 | inhibition, % at 10 µM;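 active means highest replicate inhibition of at least 50% and at least 75% of replicates reaching 50%; inconclusive means only one of the two criteria met; inactive means both criteria failed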;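 further: plate controls were DMSO neutral control for no effect and GW8510 at 10 µM for full effect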
# Cneo AK release = Cryptococcus neoformans lysis via adenylate kinase release. lysis activity, % at 15 µM. 360,000 compounds, 0.2% hits. C. neoformans lysis, adenylate kinase release luminescence, 4 h; normalised: neutral wells 0, clomiphene wells 100;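 active means mean lysis activity across replicates of at least 80%, whatever share of replicates individually reach that level; inactive means mean lysis activity below 80%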
#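 Assay system: log-phase C. neoformans yeast / Quantity: yeast cell density of 5 × 10^6 cells/mL / Medium: fresh YPD growth medium / Compound: single dose / Timing: static 4 h at 37 °C with compound, 1 h detection / Measured by: adenylate kinase release luminescence / Read-out: lysis from increased AK signal / Benchmarks: Clomiphene as positive lysis control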
# dFosB activator = activators of mouse delta FosB homodimer; P13346; purified delta FosB, TAMRA-CDK5 oligo fluorescence polarization; percent of positive-control signal above neutral wells; activation, % at 25 µM; 340,000 compounds, 0.99% hits;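 active means mean activation above about 17%, with every replicate also reaching it, limit read from the data, passing the limit was not always enough; inconclusive means only one of the two conditions met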
# Target sequence (P13346 whole entry, looked up): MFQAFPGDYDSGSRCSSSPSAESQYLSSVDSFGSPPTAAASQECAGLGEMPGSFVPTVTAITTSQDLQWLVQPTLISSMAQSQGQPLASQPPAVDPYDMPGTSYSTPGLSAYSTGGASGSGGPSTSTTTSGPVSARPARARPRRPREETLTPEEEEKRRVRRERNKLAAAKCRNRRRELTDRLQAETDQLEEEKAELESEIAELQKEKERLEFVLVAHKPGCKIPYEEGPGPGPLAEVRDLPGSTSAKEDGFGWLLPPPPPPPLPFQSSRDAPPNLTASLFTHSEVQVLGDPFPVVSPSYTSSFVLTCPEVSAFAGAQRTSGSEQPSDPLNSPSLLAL
# Env fusion inh = blocks HIV Env-driven cell-cell fusion | HeLa-JRFL Env/CEM21 cell fusion, luciferase | 360,000 compounds, 1.1% hits | inhibition, % at 12.3 µM;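 active means mean replicate inhibition score of at least 50 and every replicate individually at or above 50; inconclusive means only one of the two criteria met; inactive means mean below 50 and not all replicates reaching 50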;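 further: 0% = plate neutral controls and 100% = maraviroc near 300 nM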
# PAX8 inh HTS = inhibitors of PAX8 transcriptional activity in RMG-I cells. RMG-I TPO-luciferase reporter, SteadyGlo, 24 h. inhibition, % at 12.6 µM. 360,000 compounds, 1.2% hits. AID 652154;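 active means mean replicate inhibition at least 60% with every replicate also reaching 60%; inconclusive means only one of the two criteria is met; inactive means mean below 60% and not all replicates reaching 60%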;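 further: luciferase light reporting Pax8 driven TPO promoter activity; plate controls were median of neutral control wells for no effect and mitoxantrone controls for full effect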
# GSIS activator = GLuc luminescence reporter in INS-1E cells, primary screen for activators of glucose-dependent secretion of insulin. INS-1E GLuc reporter insulin secretion, 2-3 h. activation, % at 16.6 µM. 370,000 compounds, 0.61% hits;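 active means lowest replicate activation of at least 40%, so every replicate reaches that level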;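 further: 0% = median of neutral control wells and 100% = median of IBMX positive control wells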
# An asterisk follows results filed as active; ? = inconclusive; . = no result given; [ ] = dose if it differs, or a comment.
SMILES,CDK5 p35 inh,Cneo AK release,dFosB activator,Env fusion inh,PAX8 inh HTS,GSIS activator
Cc1ccc(/C=C2/SC(=S)N(CCCC(=O)Nc3ccc(O)cc3)C2=O)cc1,1,.,5,55*,81*,3
C[C@@H]1CN([C@H](C)CO)C(=O)c2cc(NC(=O)Nc3cccc4ccccc34)ccc2O[C@@H]1CN(C)C(=O)Nc1cccc2ccccc12,.,4,.,21[16.7 µM],78*,4
C[C@@H]1CN([C@H](C)CO)S(=O)(=O)c2ccc(-c3ccccc3)cc2O[C@H]1CN(C)C(=O)C1CCCCC1,.,105*,.,23[16.7 µM],.,-45
C[C@H]1CN([C@@H](C)CO)C(=O)c2cc(N(C)C)ccc2O[C@@H]1CN(C)C(=O)Nc1ccccc1,.,.,.,.,.,-11
COc1cccc(/C=N/Nc2ncnc(Cl)c2N)c1O,2,.,0,55*,.,.
NNc1nc(-c2ccccc2)c2cc(Cl)ccc2n1,1,.,-2,-20,-12,36
O=c1[nH]c2ccccc2nc1-c1nnnn1C1CCCC1,.,.,.,-16,11,49*
CC(C)OP(=O)(Nc1cccc2ccccc12)OC(C)C,0,0,-2,94*,18,1
Cn1c(-c2ccccc2)c(C#Cc2ccc(N)cc2)c2ccccc21,0,2,-5,70*,6,.
CCCN1C(=O)C(O)(C2COC(C)(C)CC2=O)c2ccccc21 (stereo not given),0,-1,5,-19,-11,12
CCN1CCN(c2nc(Nc3cccc(C)c3)nc(N)c2[N+](=O)[O-])CC1,5,1,9,-1,.,6
COc1cc2c3nnc(-c4ccc(F)cc4)c-3cn(Cc3ccccc3)c2cc1OC,-4,0,19*,-9,69*,14
Cc1ccc(CN2CC(=O)N3[C@H]4c5ccccc5OC[C@@H]4[C@H](c4ccccc4)[C@]3(C)C2=O)cc1,-2,0,7,?,8,-25
CC(=O)Nc1ccc(-c2ccnc3c2CC(C(=O)NCCc2ccccc2)O3)cc1 (stereo not given),.,0,.,-3,.,10
O=C(N/N=C/c1ccsc1)c1cc(-c2cccs2)nc2ccccc12,3,-3,-5,.,133*,.
COc1ccc(C(=O)Nc2ccc(N3CCCC3)cc2)cc1,-6,-3,29*,.,.,.
COc1ccc(N(C(=O)CCl)C(C(=O)NC2CCCCC2)c2cccnc2)cc1 (stereo not given),-1,.,-8,51*,113*,26
COc1cccc(NC(=O)C[C@@H]2CC[C@@H]3[C@H](COc4ccc(NS(=O)(=O)c5cccc(F)c5)cc4C(=O)N3C)O2)c1,.,-1,.,5[16.7 µM],-17,-1
COc1ccc(CCn2nnc(-c3ccc(NC(C)=O)c(Cl)c3)n2)cc1,-1,12,33*,-71,.,81*
COc1cccc(-n2c(SCC(=O)N3CCc4ccccc43)nnc2-c2c[nH]c3ccccc23)c1,0,5,-6,56*,6,.
CCOC(=O)c1sc2nc3c(SCCC(=O)O)cc(C(=O)c4cc(OC)ccc4O)cn3c(=O)c2c1C,1,.,-1,72*,12,12
Cc1ccc(S(=O)(=O)Nc2ccc3c(c2)C(=O)N([C@H](C)CO)C[C@@H](C)[C@@H](CN(C)C)OCCCC[C@H](C)O3)cc1,.,1,.,-5[16.7 µM],-3,13
Cc1ccc(S(=O)(=O)N[C@@H]2C=C[C@@H](CC(=O)NCc3ccc(Cl)c(Cl)c3)O[C@H]2CO)cc1,.,3,.,-10[16.7 µM],23,-2
CCOC(=O)C1CCCN(C(=O)c2ccc3c(=O)n(CCOC)c(=S)[nH]c3c2)C1 (stereo not given),2,-3,0,66*,.,.
O=C(c1ccc2ncsc2c1)N1CCN(c2nc3ccccc3s2)CC1,-1,-1,-9,76*,20,9
SMILES,CDK5 p35 inh,Cneo AK release,dFosB activator,Env fusion inh,PAX8 inh HTS,GSIS activator
Nc1nonc1-n1nnc(C(=O)N/N=C/c2ccc(OCc3ccccc3)cc2)c1COc1ccc(F)cc1,1,-1,0,-20,-6,-9
Cc1noc(C)c1S(=O)(=O)Nc1ccc2c(c1)C(=O)N([C@@H](C)CO)C[C@@H](C)[C@H](CN(C)Cc1ccc(C(=O)O)cc1)OCCCC[C@H](C)O2,.,-4,.,-12[16.7 µM],-7,14
CC[C@@]1(C(=O)OC)N[C@H](CN(C)S(=O)(=O)c2ccc(-c3ccccc3)cc2)[C@@H]2C(=O)N(Cc3ccccc3)C(=O)[C@@H]21,1,4,-5,138*,5,.
CCOC(=O)C1=CN(Cc2cccc(F)c2)S(=O)(=O)N(CC)C1c1ccccc1 (stereo not given),2,0,-10,17,86*,-19
CCn1ncc(C2=NOC(C(=O)Nc3ccc(C)cc3)C2)c1C (stereo not given),0,.,2,42*,15,.
CC1(Cc2ccccc2OC(F)(F)F)C(=O)Nc2cc(-c3ccccc3Cl)ccc21 (stereo not given),.,0,.,56*,10,-2
Cc1ccc(/C=C2\SC(=S)N(CCC(=O)NNC(=O)c3ccccc3O)C2=O)cc1,0,-3,66*,0,-4,-3
CCOc1ccc(-c2nnn(CC(=O)NCc3ccc4c(c3)OCO4)n2)cc1,0,-1,7,.,.,.
COc1ccccc1N1CCN(C(=O)c2[nH]c(C(F)(F)F)nc2-c2ccccc2)CC1,.,-3,.,-99,37,14
COc1ccc(S(=O)(=O)N[C@@H]2CC[C@H](CC(=O)NCCc3ccncc3)O[C@H]2CO)cc1,.,-1,.,-6[16.7 µM],-18,8
CCOc1c(C)cnc2c1c(=O)n(Cc1ccc(Cl)cc1)c(=O)n2C,.,1,-4,85*,4,7
C[C@@H]1CCCCO[C@H](CN(C)Cc2ccc(C(F)(F)F)cc2)[C@@H](C)CN([C@H](C)CO)C(=O)c2cc(NS(=O)(=O)c3ccc(F)cc3)ccc2O1,.,0,.,29[16.7 µM],-3,-11
C[C@H]1CN([C@@H](C)CO)C(=O)Cc2cc(NC(=O)Cn3cnnn3)ccc2O[C@@H]1CN(C)C(=O)Nc1ccc2c(c1)OCO2,.,-2,.,-3[16.7 µM],13,6
COc1ccc(NC(=O)Nc2ccc3c(c2)C(=O)N([C@@H](C)CO)C[C@H](C)[C@H](CN(C)Cc2ccc(C(F)(F)F)cc2)OCCCC[C@@H](C)O3)cc1,.,-3,.,4[16.7 µM],57,-18
COCC(=O)N(C)C[C@H]1Oc2cc(C#CC(C)(C)O)ccc2S(=O)(=O)N([C@@H](C)CO)C[C@@H]1C,.,-12,.,15[16.7 µM],.,2
COc1ccc(NC(=O)Nc2cccc3c2O[C@H](CN(C)S(C)(=O)=O)[C@@H](C)CN([C@@H](C)CO)C3=O)cc1,.,-16,.,-13[16.7 µM],.,25
O=C(c1ccccc1)N1Cc2ccccc2C[C@]2(N=C(c3ccc(OCCCO)cc3)O[C@@H]2c2ccccc2)C1=O,.,65,.,-4[16.7 µM],68*,.
